Data from ChEMBL document CHEMBL4145559 (ACS Med Chem Lett, 2018).
In brackets after ≈: the same amount, converted by molar mass. Activity calls are given as the source filed them. No cut-off for these calls is given here.

Legend:
[1] = Inhibition of Escherichia coli type 1 signal peptidase using peptide substrate after 30 mins by fluorescence assay
In short: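 Purified E. coli SPase was assayed with the internally quenched fluorogenic peptide (Dabcyl)-AGHDAHA↓SET-(EDANS), with cleavage at the arrow separating the EDANS donor from the Dabcyl acceptor. IC50 was taken as the half-maximal inhibitory concentration.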

[2] = system: Staphylococcus epidermidis; assay: Antimicrobial activity against Staphylococcus epidermidis RP26A; assay type: functional
In short: (§1)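 MICs determined by the standard CLSI broth microdilution method on intact bacteria (E. coli MG1655; S. epidermidis RP26A).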

Yersinia pestis = assay: Antimicrobial activity against Yersinia pestis KIM6+; assay type: functional
Escherichia coli = assay: Antimicrobial activity against Escherichia coli MG1655 by broth micro dilution method; assay type: functional, organism-based; conditions: K-12 substr. MG1655; in short: as §1
HEK293 = assay: Cytotoxicity against HEK293 cells up to 128 ug/ml after 24 hrs by resazurin dye based fluorescence assay; assay type: cell-based; conditions: human, hek293, 24 h

## C[C@@H](O)[C@H]1C(=O)N2C(C(=O)O)=C(CCc3ccccn3)S[C@H]12
[1]
  IC50: 1.31 µg/mL (≈ 4.09 µM)
[2]
  MIC: 16 µg/mL (≈ 49.9 µM)
Yersinia pestis
  MIC: 32 µg/mL (≈ 99.9 µM)

## C[C@@H](O)[C@H]1C(=O)N2C(C(=O)O)=C(S[C@@H]3CC[S+]([O-])C3)S[C@H]12 (stereo not given in full)
[1]
  IC50: 1.16 µg/mL (≈ 3.32 µM)
[2]
  MIC: 16 µg/mL (≈ 45.8 µM)

## C[C@@H](O)[C@H]1C(=O)N2C(C(=O)O)=CS[C@H]12
[1]
  IC50: 2.99 µg/mL (≈ 13.9 µM)
Escherichia coli
  Activity: inactive
[2]
  MIC: 128 µg/mL (≈ 595 µM)
Yersinia pestis
  MIC: 128 µg/mL (≈ 595 µM)

## C[C@@H](O)[C@H]1C(=O)N2C(C(=O)O)=C(SCCOC(N)=O)S[C@H]12 [Sch-34343]
[1]
  IC50: 0.96 µg/mL (≈ 2.87 µM)
[2]
  MIC: 4 µg/mL (≈ 12 µM)
Yersinia pestis
  MIC: 16 µg/mL (≈ 47.9 µM)

## C[C@@H](O)[C@H]1C(=O)N2C(C(=O)O)=C(S[C@H]3CCNC3)S[C@H]12
[1]
  IC50: 0.8 µg/mL (≈ 2.53 µM)
[2]
  MIC: 8 µg/mL (≈ 25.3 µM)
Yersinia pestis
  MIC: 8 µg/mL (≈ 25.3 µM)

## C[C@@H](O)[C@H]1C(=O)N2C(C(=O)O)=C(SCCN)S[C@H]12
[1]
  IC50: 0.63 µg/mL (≈ 2.17 µM)
[2]
  MIC: 16 µg/mL (≈ 55.1 µM)
Yersinia pestis
  MIC: 16 µg/mL (≈ 55.1 µM)
HEK293
  Activity: Non-Toxic

## C[C@@H](O)[C@H]1C(=O)N2C(C(=O)O)=C(S[C@@H]3CCNC3)S[C@H]12
[1]
  IC50: 1.75 µg/mL (≈ 5.53 µM)
[2]
  MIC: 4 µg/mL (≈ 12.6 µM)
Yersinia pestis
  MIC: 16 µg/mL (≈ 50.6 µM)
HEK293
  Activity: Non-Toxic

## C[C@@H](O)[C@H]1C(=O)N2C(C(=O)O)=C(SCCN(C)C)S[C@H]12
[1]
  IC50: 3.95 µg/mL (≈ 12.4 µM)
[2]
  MIC: > 128 µg/mL
Yersinia pestis
  MIC: > 128 µg/mL

## C[C@@H](O)[C@H]1C(=O)N2C(C(=O)O)=C(S[C@@H]3CN[C@H](C(=O)N(C)C)C3)S[C@H]12
[1]
  IC50: 1.22 µg/mL (≈ 3.15 µM)
[2]
  MIC: 32 µg/mL (≈ 82.6 µM)
Yersinia pestis
  MIC: 64 µg/mL (≈ 165 µM)

## C[C@@H](O)[C@H]1C(=O)N2C(C(=O)O)=C(SCCO)S[C@H]12
[1]
  IC50: 1.49 µg/mL (≈ 5.11 µM)
[2]
  MIC: 8 µg/mL (≈ 27.5 µM)
Yersinia pestis
  MIC: 32 µg/mL (≈ 110 µM)
HEK293
  Activity: Non-Toxic

## C[C@@H](O)[C@H]1C(=O)N2C(C(=O)O)=C(SCCNC=N)S[C@H]12
[1]
  IC50: 1.04 µg/mL (≈ 3.28 µM)
[2]
  MIC: 8 µg/mL (≈ 25.2 µM)
Yersinia pestis
  MIC: 16 µg/mL (≈ 50.4 µM)
HEK293
  Activity: Non-Toxic

## CNCCSC1=C(C(=O)O)N2C(=O)[C@H]([C@@H](C)O)[C@H]2S1
[1]
  IC50: 6.37 µg/mL (≈ 20.9 µM)
[2]
  MIC: > 128 µg/mL
Yersinia pestis
  MIC: > 128 µg/mL
